This is one part of a sample in which hits are shown more often than they occur.
HUVEC inhibit: inhibitors of HUVEC proliferation, primary screen, cell-based, 384-well; CellTiter-Glo luminescence, 72 h; active compounds read low; viability, % at 10 µM (by protocol); actives 1.1% (n = 86,000);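 active = viability at or below 30%; inactive = viability above 30%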
Lung fibro prol: antiproliferative effect on LL 47 fibroblasts – human, LL 47 cells, CellTiter-Glo luminescence, primary screen. LL 47 human lung fibroblast viability, ATP luminescence; active compounds read low. viability, % at 10 µM. actives 1.1% (n = 85,000);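 active = viability at or below 50% in the single dose screen; inactive = viability above 50%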;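 note: compound exposure lasted 72 h before the ATP readout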
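Material: human lung fibroblast line LL 47, low passage; Evaluation: viability percentage against median untreated-cell control; Buffer or medium: 15% FBS in IMEM; Incubation: 72 h compound exposure at 37 °C after overnight plating; Dosing: 0.1% DMSO in all compound wells; Measured by: CellTiter-Glo luminescence.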
H69AR growth 86K: proliferation blockers of H69AR lung cancer cells, primary screen, cell-based, human, 86K library; H69AR lung tumor viability, ATP luminescence, 72 h; active compounds read low; viability, % at 10 µM; actives 6% (n = 85,000);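 active = viability at or below 40%; inactive = viability above 40%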;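 note: multidrug resistant small cell line overexpressing MRP-1 efflux transporter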
Candida biofilm: clotrimazole potentiators killing Candida biofilms, primary screen, with clotrimazole, Alamar Blue; AID 834, 2007; inhibition, % at 6 µM; C. albicans biofilm + clotrimazole; actives 0.14% (n = 85,000);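 active = inhibition above 20%; inactive = inhibition below 20%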;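 note: preformed 24 hr biofilms exposed to compound for 48 hr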
HCT116 bCat-KO: primary screen for growth suppressors in beta-catenin knockout HCT116 cells (colon tumor, human). actives 1.5% (n = 140,000). viability, % at 10 µM. AID 818, 2007. HCT116 beta-catenin knockout viability, CellTiter-Glo, 60 h; active compounds read low;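 active = viability at or under a set limit, the compound median less 4 SD, cut at about 6% in these data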
PTEN del growth: growth suppression of PTEN-null HCT116, primary screen, cell-based, CellTiter-Glo; HCT116 PTEN-null viability, 60 h; active compounds read low; AID 827, 2007; actives 1.2% (n = 140,000); viability, % at 10 µM;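 active = viability at or below a set limit, 4 SD under the median of all tested compounds, cut at about 3.7% in these data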;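 note: PTEN knockout HCT116 line with beta catenin targeted HCT116 as companion control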
A number is an active result; i = inactive; nt = not tested or not shown.

SMILES	HUVEC inhibit	Lung fibro prol	H69AR growth 86K	Candida biofilm	HCT116 bCat-KO	PTEN del growth
Cc1cccc2sc(NNC(=O)c3cc(-c4cccs4)nc4ccccc34)nc12	nt	nt	nt	nt	2.3	i
O=C(C#Cc1ccccc1)c1cccc([N+](=O)[O-])c1	i	18	1.4	i	2.4	2.1
Cc1cccc(Nc2ncc3c(n2)CC(c2ccco2)CC3=O)c1 (stereo not given)	i	i	30	i	i	i
CN1CCc2c(sc3ncn4nc(-c5ccccc5O)nc4c23)C1	i	i	i	i	0.8	0.7
COc1ccc2c(c1)[nH]c1c(N3CCN(Cc4ccc5c(c4)OCO5)CC3)ncnc12	nt	nt	nt	nt	i	i
CCNC(=S)NNC(=O)c1cc(Br)cs1	nt	nt	nt	nt	i	i
COc1cc(CC(=O)N/N=C/c2ccc([N+](=O)[O-])cc2)c([N+](=O)[O-])cc1OC	nt	nt	nt	nt	i	i
COc1ccc(C2c3c(-c4ccccc4O)n[nH]c3C(=O)N2CCc2ccc(OC)c(OC)c2)cc1 (stereo not given)	i	i	i	i	i	i
O=C(CSc1nnc(-c2cccnc2)n1-c1ccccc1)Nc1ccc2c(c1)OCO2	i	i	35	i	i	i
CCCCCCn1cnc2c(c1=O)c1nc3ccccc3nc1n2/N=C/c1ccco1	i	i	i	i	i	i
C=CCNC(=S)NNc1nc2c(c(=O)[nH]1)C1(CCCCC1)Cc1ccccc1-2	nt	nt	nt	nt	i	i
COCCNCC(=O)Nc1ccccc1Sc1ccccc1	nt	nt	nt	nt	i	i
C=CCc1cccc(/C=N/NC(=O)CNc2cccc3ccccc23)c1O	nt	nt	nt	nt	3.2	1.8
Cc1ccc(-c2nnc3sc(-c4ccncc4)nn23)cc1	i	i	i	i	i	i
CCOC(=O)c1c(NC(=O)c2nn(CC)cc2Br)c(C#N)nn1-c1ccccc1	i	i	40	i	i	i
O=C(CCCn1c(=O)c2ccccc2n(Cc2ccccc2)c1=O)NCc1ccco1	i	i	i	i	i	i
Nc1c(C(=O)Nc2cccc(Cl)c2Cl)sc2nc(-c3cccnc3)ccc12	nt	nt	nt	nt	1.5	1.3
O=C(NCCc1ccccc1)c1c(O)c2cccc3c2n(c1=O)CC3	i	i	i	i	i	i
Cc1cc(N2CCCC2=O)cc(C)c1S(=O)(=O)NCCOc1ccc(C(C)(C)C)cc1	i	i	33.0	i	i	i
Cc1cccc(OCCC(=O)NCC(=O)Nc2cccc(C)c2C)c1	nt	nt	nt	nt	i	i
O=C(c1cccs1)n1nc(-c2ccc(Cl)cc2)nc1NCc1ccco1	i	i	i	i	i	i
O=C(Cc1ccc(Br)cc1)Nc1ccccc1Cl	nt	nt	nt	nt	i	i
C/C(Cn1cnc([N+](=O)[O-])n1)=N/NC(=O)COc1c(Cl)cc(Cl)cc1Cl	nt	nt	nt	nt	i	i
C=C(C)COc1ccc(-c2n[nH]c(C)c2Oc2ccccc2OC)c(O)c1	29	i	7.2	i	i	i
O=C(O)CSc1nc(-c2ccccc2)nc2c1oc1ccccc12	i	i	i	i	i	i
SMILES	HUVEC inhibit	Lung fibro prol	H69AR growth 86K	Candida biofilm	HCT116 bCat-KO	PTEN del growth
CC1(C)Cc2c(C#N)c(N3CCN(C(=O)c4ccco4)CC3)nc(Cc3ccccc3)c2CO1	21	i	i	i	1.5	1.0
Nc1ccc(-c2nc3c(Cl)c(N)ccc3[nH]2)cc1	i	i	21	i	i	i
CCc1ccccc1NS(=O)(=O)c1ccc2[nH]cc(C(=O)NCc3ccco3)c(=O)c2c1	28	i	i	i	i	i
CCn1ncc(Br)c1C(=O)Nc1cc([N+](=O)[O-])ccc1C	nt	nt	nt	nt	i	i
OCCN1CCN(c2ncnc3c2sc2nc(N4CCOCC4)c4c(c23)CCC4)CC1	i	i	i	i	i	i
Cc1ccc(C)n1-c1ccc(C(=O)NN)cc1	nt	nt	nt	nt	i	i
O=C1c2ccccc2C(=O)c2c1ccc1c(=O)n(C3CCCCC3)[nH]c21	3.2	nt	36	i	i	i
Cc1ccc(C(C#N)c2ccc3c(C(F)(F)F)cc(C(F)(F)F)nc3n2)cc1 (stereo not given)	i	i	24	i	i	i
COCCN1CC(=O)N(c2cccc(C)c2C)C(c2ccc(Cl)cc2)C1=O (stereo not given)	i	i	i	i	i	i
CC(C)(C)c1nn(-c2ccccc2)c2[nH]c(=O)c(CNc3ccc4c(c3)OCCO4)cc12	i	i	i	i	i	i
Oc1[nH]c2c(Cl)cc(Cl)cc2c1N=NC(=S)NCC1CCCO1 (stereo not given)	nt	nt	nt	nt	1.4	0.5
CCCCN(CC)c1nc(-c2ccncc2)nc2ccccc12	i	i	20.1	i	i	i
C=CCn1c(N)c(C(=O)OC(C)(C)C)c2nc3ccccc3nc21	i	i	30	i	i	i
O=C(Nc1nc(-c2ccc(Cl)s2)cs1)c1cccs1	i	i	34	i	i	i
C=CCNC(=O)CSc1nnc(-c2cccs2)o1	i	i	38	i	i	i
C=CCOC(=O)/C(=C\C=C\c1ccccc1)NC(=O)c1ccccc1	nt	nt	nt	nt	i	i
Cc1nn(-c2ccccc2)c(Cl)c1CN(C(=O)CCl)c1cccc2ccccc12	nt	nt	nt	nt	1.8	1.4
CC(/C=N/n1c(-c2ccco2)n[nH]c1=S)=C\c1ccco1	nt	nt	nt	nt	i	i
CCOC(=O)NC1(NC2CCCCC2)Oc2ccccc2O1	i	nt	21.0	i	i	i
COC(=O)c1ccc(C2Nc3ccc(/C(C)=N/NC(=O)C(OC)c4ccccc4)cc3C3C=CCC32)cc1 (stereo not given)	nt	nt	nt	nt	i	i
COc1ccc(/C=N/N2C(=O)c3ccccc3C2=O)cc1	nt	nt	nt	nt	i	i
Oc1ccccc1-c1cc(-c2cccc(F)c2)n[nH]1	i	i	i	i	i	i
COc1ccc(CCN2C(=O)c3[nH]nc(-c4ccccc4O)c3C2c2cccc(Cl)c2)cc1 (stereo not given)	15	i	23	i	i	i
COc1ccc(Cc2nc(-c3ccc(NC(=O)c4cccnc4)cc3)no2)cc1	i	i	6.0	i	i	i
Nc1ccc2nc(-c3ccc(Cl)cc3)[nH]c2c1	i	i	17	i	i	i
SMILES	HUVEC inhibit	Lung fibro prol	H69AR growth 86K	Candida biofilm	HCT116 bCat-KO	PTEN del growth
Cc1ccc(C2NC(=O)NC(O)(C(F)(F)F)C2C(=O)c2ccccc2)o1 (stereo not given)	i	i	i	i	i	i
COc1ccccc1Nc1nc(N)nc(-c2cc3ccccc3o2)n1	i	i	10	i	i	i
CN(C)CCNC(NC(=O)c1cccs1)C(Cl)(Cl)Cl (stereo not given)	nt	nt	nt	nt	i	i
CC(C)c1ccc(-c2c(C#N)c(N)nc(SCC(=O)N3CCCCC3)c2C#N)cc1	28	i	i	i	i	i
CC(=O)NN1C(=O)/C(=C/c2ccc(C(C)C)cc2)SC1=S	nt	nt	nt	nt	i	i
CCN(CC(=O)Nc1ccccc1OC)C(=O)COc1ccc2ccccc2c1	nt	nt	nt	nt	i	i
COc1ccc(-n2c(N3CCN(C)CC3)nc3sc4c(c3c2=O)CCCCC4)cc1	21.7	i	22.4	i	i	i
CCOC(=O)c1ccc(NC(=O)CN2C(=O)C3C4C=CC(C4)C3C2=O)cc1 (stereo not given)	i	i	35	i	i	i

Screening results deposited in PubChem by several laboratories.
